Test system: MS2 coat protein
Test: apparent Kd, MS2 coat protein; higher = weaker binding; RNA-MaP array
Outline: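 With or without input ligand, designed RNAs transcribed on an Illumina sequencing chip from sequenced DNA templates were incubated at room temperature with fluorescently labeled MS2 coat protein at 1.5 nM to 3 μM. The buffer was Tris-HCl pH 7.5 with KCl, MgCl2, BSA, DTT, tRNA and Tween20, and incubation ran 0.8–1.5 h at the lowest and 10–20 min at the highest concentrations. Apparent Kd is reported as the median of fits to binding curves from individual clusters. Designs measured on fewer than 10 clusters are not included.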

[1] = designed as: ON switch for flavin mononucleotide, no ligand
[2] = ligand present: flavin mononucleotide, designed as: ON switch for flavin mononucleotide
[3] = designed as: OFF switch for tryptophan, no ligand
[4] = ligand present: tryptophan, designed as: OFF switch for tryptophan
[5] = designed as: OFF switch for flavin mononucleotide, no ligand
[6] = ligand present: flavin mononucleotide, designed as: OFF switch for flavin mononucleotide
[7] = designed as: ON switch for tryptophan, no ligand
[8] = ligand present: tryptophan, designed as: ON switch for tryptophan
[9] = designed as: OFF switch for theophylline, no ligand
[10] = ligand present: theophylline, designed as: OFF switch for theophylline

Sequence | apparent Kd [5] | apparent Kd [6] | further results
AAAUUAACGAAGAAGGCCUGACGACAUGACUACAUGAGGAUCACCCAUGUUGCAGCACAAUAUAAGGAGGAUAUUCGACAAGCU |  |  | apparent Kd [1]: 10.2 nM; apparent Kd [2]: 6.86 nM
AACAUACAUGAGGAUCACCCAUGUCAAGAGAUGAAAGGAUAUAACUCUAUCAGGGUAAAGUAAGAAGGUUCGACUA |  |  | apparent Kd [1]: 23.5 nM; apparent Kd [2]: 20.1 nM
AACUGAAGCACCUUAUGCGGCGGCAAAACCCGAGGACCGGUACGGCCGCCACUCGAGUCGCAACAUGAGGAUCACCCAUGUGUAU |  |  | apparent Kd [3]: 51.3 nM; apparent Kd [4]: 117 nM
AAGGGCGACGGACAGGAUAUAGUUAUUGUUACAUGAGGAUCACCCAUGUCUCCAGGUCUUUGACGCUAGAAGGGUCCCUCCUCGAC |  |  | apparent Kd [1]: 61.2 nM; apparent Kd [2]: 26.5 nM
AAGUACUUUGAGAAGGACCUCUCGAACAUGAGGAUCACCCAUGUCACGGAGUACCCGAUCGGCUGGUAGGAUAUCAUGGUACCG |  |  | apparent Kd [1]: 9.89 nM; apparent Kd [2]: 8.15 nM
AAUAAGUUAGGAUAUUCAGGAGCAGCGCAAUGGUACGAGUCGAAGAAGGAACAUGAGGAUCACCCAUGUGAACC | 11.2 nM | 11.5 nM | 
AAUACAGCUACGGCCGCCACUUUAACUUGGUAUGGGUCCUUCACAAACAUGAGGAUCACCCAUGUAAGGACCGGGUAGCCUUGUU |  |  | apparent Kd [3]: 21.1 nM; apparent Kd [4]: 35 nM
AAUAUAGCAGGAUAUACAGAACACCAAUAGACUUCGUUUAGACAUGAGGAUCACCCAUGUAGAAGGGCUCAGAC | 9.85 nM | 9.18 nM | 
AAUUGAAACAGAGGUAUAUACGGACAUUACCGAGGACCGGUACGGCCGCCACUCGACCUAAAACAUGAGGAUCACCCAUGUAGCA |  |  | apparent Kd [3]: 13.1 nM; apparent Kd [4]: 13.6 nM
AAUUGUCGAGCAGGAUAUAGCUGACAGGAUAUUCAACUAACGACAUGAGGAUCACCCAUGUGUGGCUAGAAGGGCUUCAAGGCA |  |  | apparent Kd [1]: 15.2 nM; apparent Kd [2]: 11.5 nM
ACAACGUAACGAGGAUAUAAUCUAAAAGUUCGGUGACGUAGACAUGAGGAUCACCCAUGUUAGUAUUAGAAGGCGUUCGGCGGG | 14.4 nM | 41.9 nM | 
ACAGACAAGUAGAAGGCAAUGAGGAGUGAAAAUUGAGGAUAUACCAGCAUGAGUGCCUACAUGAGGAUCACCCAUGUGUAGAUU | 388 nM | 395 nM | 
ACAUACAUGAGGAUCACCCAUGUGGGAUCUUCCUCUAAAACUAAGGAUAUGUCAGUUGGUUAACUACAGAAGGUAGGUCGGAAC | 313 nM | 306 nM | 
ACAUAGUAAGGAUAUCUCCUGUUCGAGAAAGAGAGGCAUAAAGAGAAGGUACAUGAGGAUCACCCAUGUGACGA | 7.51 nM | 7.26 nM | 
ACAUGAGGAUCACCCAUGUUAUAGGGCAGGGAACGGAGCAUCUAGGAUAUUGUACACCGGCUACACAAGAAGGAGACCGAAGCU | 15.7 nM | 12.3 nM | 
ACCCGCUCCUGAGGAUAUCCGGCAUGACAUGAGGAUCACCCAUGUGGGCUCGUGGAGGGAGUGCAGGAGAAGGCAGUAGGCGCU | 35.7 nM | 82.6 nM | 
ACGAUGAUAGAAGGAUAUAGGCCGAACAUGAGGGACAUGAGGAUCACCCAUGUGACAGUCGGACCCUAGAAGGUCUCGAUACUC | 21.2 nM | 15.1 nM | 
ACUCAGUCAGGAUAUAGAGCCGCACGAGAUCGUGACUCGAUCUAGAAGGGACAUGAGGAUCACCCAUGUUAAGA | 12.7 nM | 20.8 nM | 
ACUCAGUGAGGAUAUAUAGACGAGGAAAAGUGGAAACUUGAAUAGAAGGCACAUGAGGAUCACCCAUGUCGACG | 8.5 nM | 10.8 nM | 
ACUGAUUAUGUGAGGAUAUCGCUUUCAGGCAGAAACGAGAAGGCACAUGAGGAUCACCCAUGUUACGUCCACUG | 6.64 nM | 9.56 nM | 
ACUGUACUGGGAGGAUAUGGAGAGUUACCGUAAAUAAUCUACUAGACAUGAGGAUCACCCAUGUUCCAGAAGGCCCCAUGGACC |  |  | apparent Kd [1]: 14.9 nM; apparent Kd [2]: 10.4 nM
AGACACAUGAGGAUCACCCAUGUACACGAGCGAGGACCGGUACGGCCGCCACUCGUCCAAGCAACUAAUGAGACUCGUAAGAUGG |  |  | apparent Kd [7]: 24.6 nM; apparent Kd [8]: 29.3 nM
AGACUCCUAGCAGGAUAUGUUCAAGGAACAAAGAGAACAUGAGGAUCACCCAUGUACACAUAUGAACAGAAGGGCUGAAGAAAA |  |  | apparent Kd [1]: 8.24 nM; apparent Kd [2]: 6.66 nM
AGAUCGCAAUAAGGAUAUGCACCUAAGACUCAAAGAACUCUUGACAUGAGGAUCACCCAUGUAACGCAGAAGGUAUAUGACUCA |  |  | apparent Kd [1]: 21 nM; apparent Kd [2]: 15.1 nM
AGCAAGACCGAGUCCAAUAACAUGAGGAUCACCCAUGUGUUCGAGGAUAUUAGGACUGAUGGGACUAAGAAGGCGAUCCCUUGU |  |  | apparent Kd [1]: 46.5 nM; apparent Kd [2]: 37.2 nM
AGCAAUACAUAAGGAUAUGACAUCCAAGAGGAAUCAGAAGGUAUGCAGGCGACAUGAGGAUCACCCAUGUAAUCAUGAGGCAAU |  |  | apparent Kd [1]: 19.4 nM; apparent Kd [2]: 15.8 nM
AGCUAUUCGGGUAAGGAUAUCGAUGUUGUUACAUGAGGAUCACCCAUGUUGCUCGACAUCAGUGACGAGAAGGUACAGCGUGGUAU |  |  | apparent Kd [1]: 8.89 nM; apparent Kd [2]: 8.79 nM

Sequence | apparent Kd [5] | apparent Kd [6] | further results
AGGCCCUCACAUGAGGAUCACCCAUGUACGUACGCAGGUGGAAGAAGGCCGGUACAACCUAAUCCGGAGGAUAUUCGAAUUAAC | 372 nM | 199 nM | 
AGGUAGCGAGACUUACAUGAGGAUCACCCAUGUACCACGCGGAAGGAUAUAACGGCAGGCUUUGCUUAGAAGGUCCGCGGUACU | 26.9 nM | 20.4 nM | 
AGUACAUCGGAGAAGGUGCAAGGUUAGCUUUCGCAAGGAUAUCCACACCCUUAGUACAGUGCUACAUGAGGAUCACCCAUGUUA | 10.1 nM | 10.2 nM | 
AGUCACAUGAGGAUCACCCAUGUGCCAGAACGAGGACCGGUACGGCCGCCACUCGAGGCGUCCGUCGACAAUAAUGUGAACUGCA |  |  | apparent Kd [7]: 10.7 nM; apparent Kd [8]: 12.1 nM
AGUGGGUUUCAGGAUAUAAUAUUAUCAACCAUAUUAGAAGGGAAUACAUGAGGAUCACCCAUGUUGAGUAUACG | 11.7 nM | 9.38 nM | 
AGUUCACAGGUGAGGAUAUCGGAGCACACAGACAGCGAGAAGGCACAUGAGGAUCACCCAUGUGGUCAGAAAAC | 8.73 nM | 10.8 nM | 
AGUUUUCCUGAGAAGGUGGAGGUCUUUCAUUGCCAAGGAUAUCAGACAACAAUGUAGCCCAAACAUGAGGAUCACCCAUGUCUC |  |  | apparent Kd [1]: 70.7 nM; apparent Kd [2]: 42.1 nM
AUAUUUUUGUAAUGACAUGAGGAUCACCCAUGUAUCAAUGUAAGAAGGAGGAAAUAAACACGAUCCUAGGAUAUUAGGUGAUUA |  |  | apparent Kd [1]: 44.5 nM; apparent Kd [2]: 35.3 nM
AUCAUGUUAGGAUAUACAAUGUAACGAUCAUUCUUGUAUGCGUAGAAGGAACAUGAGGAUCACCCAUGUGGAAG | 43 nM | 46.8 nM | 
AUCGAUAAGAAGAAGGUGUGACAUGAGGAUCACCCAUGUUAUUGAACAGCACAUGAUCACAGAUACAAGGAUAUUCUACGUAUG | 24.4 nM | 23.7 nM | 
AUCGGCAGAAAAGAUACCAGAGUAAUACACAACAUGAGGAUCACCCAUGUACGGACAAUCCUCCCUUGGCAGCUUGUAACAGUAU |  |  | apparent Kd (designed as: ON switch for theophylline, no ligand): 47.8 nM; apparent Kd (ligand present: theophylline, designed as: ON switch for theophylline): 26.9 nM
AUGCUGUGAGGAUAUCAGUCCCAGAAAAGCUGGCCGCUGACUGAGAAGGCACAUGAGGAUCACCCAUGUUCAAC | 10.2 nM | 15.7 nM | 
CAAGAAUGACGUACAGAUAACAAUAACGAUACCAGUACAUCAUUAUACCCUUGGCAGCGUUUCACAUGAGGAUCACCCAUGUACA |  |  | apparent Kd [9]: 17.4 nM; apparent Kd [10]: 18.4 nM
CAAUGCGGUUAGGAUACCAGCGACACACACUUCUCACAACACAUGAGGAUCACCCAUGUCCGCCCUUGGCAGCCUUGACUAAGGU |  |  | apparent Kd [9]: 30.1 nM; apparent Kd [10]: 146 nM
CAAUGGGAACCAUAUGUUUACAUGAGGAUCACCCAUGUUACAUAGGAUAUCUCGGUUGGGUUCGUAGAGAAGGAUGUAGAGUAG | 5.28 nM | 5.3 nM | 
CACAUGAGGAUCACCCAUGUGUGGUGGGUGGUGCAACAUUGUAAGGAUAUAAUGGACGUCGGCCCUUAGAAGGUACAUUGUACG | 139 nM | 110 nM | 
CACUGACAACGAGGAUAUGGUCGAGCCAGACAUGAGGAUCACCCAUGUAUCGAAAGCAAUAAACUCCAGAAGGCGUAACAGUUG |  |  | apparent Kd [1]: 10.4 nM; apparent Kd [2]: 11.6 nM
CAGCAACAAUUGGAUACCAGCCAUUACAGGUAUCAUUAUAACAUGAGGAUCACCCAUGUAGGCCCUUGGCAGCCAUUGGUGUAAG |  |  | apparent Kd [9]: 39.1 nM; apparent Kd [10]: 106 nM
CAGGAUCCGAAGAAGGGCAUCGGCCACAGGGCUGCAGGAUAUUCAAUUCAUGCAACAUGAGGAUCACCCAUGUAAUGGGCCGUU | 27.5 nM | 22.3 nM | 
CAUCAUGGGCUUGGACAAAUUGUGCUUGAUACCAGAAAUCACCGGUUCCCUUGGCAGCAACCCACAUGAGGAUCACCCAUGUGGA |  |  | apparent Kd [9]: 20.6 nM; apparent Kd [10]: 31.2 nM
CAUGUAGGCGAGAAGGCAACCGCGGUCCGGGAUUGAGGAUAUCGGCCAGGUGAUCCCGCCCAACAUGAGGAUCACCCAUGUAGC | 339 nM | 202 nM | 
CAUUCUUUAGUAAGGAUAUCAACUUGUUUAUAUAAUGAGAAGGUACAUGAGGAUCACCCAUGUCUCACAUCGGU | 8.72 nM | 7.9 nM | 
CCACCAACAGGAUAUACGCUGAGGUUUUCUAACGGUCAUGUACAUGAGGAUCACCCAUGUAGAAGGGUUGUAGG | 37 nM | 55.6 nM | 
CCACGACUAGGAUAUACCUAUGUUCACUCGUGAUCAAGGACACAUGAGGAUCACCCAUGUAGAAGGAGUCGCUA | 8.84 nM | 10.6 nM | 
CCAGGACAUGAGGAUCACCCAUGUCAACAUCAAAUAAGCGCGUAGGAUAUCAAUACUGAAAGCUUUGAGAAGGACGAGAGGGUA |  |  | apparent Kd [1]: 22.8 nM; apparent Kd [2]: 17.8 nM
CCCUCGUCAACGGCCGCCACUGUGAUUCACUAAGAUAAUAUUGCACAUGAGGAUCACCCAUGUCUCAGGACCGGGUUGGUGUGUC |  |  | apparent Kd [7]: 105 nM; apparent Kd [8]: 65.9 nM
CCCUCUUUAUAGGAUAUGUAGACCAUGGGACAAACAGAAGGAUAGACAUGAGGAUCACCCAUGUGGGAAAACUU | 31.8 nM | 30.4 nM | 

From the EternaBench riboswitch data
